Converted amounts (≈) assume the structure as drawn. Blank lines part the entries; values can stand above or below the compound they belong to.
What was measured:
Candida tropicalis [1] = test: Inhibition of Candida tropicalis 156 growth for 48 hours in vitro.; format: functional
Outline: (§1)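 NCCLS M27-A broth microdilution in RPMI 1640 with L-glutamine and 0.165 M MOPS, pH 7.0. Isolates kept on Sabouraud dextrose agar. Inoculum 5 × 10^3 cfu/mL final. Compounds were diluted in DMSO (≤2% final) and tested in 2-fold dilutions of 1000–0.24 µmol/L. Incubation at 35 °C, OD540 read at 24 and 48 h. MIC = 80% growth inhibition versus control; assays run twice in duplicate.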

Lichtheimia corymbifera [2] = test: In vitro inhibition of Absidia corymbifera 272 growth for 24 hours.; format: functional
Outline: (§2)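 Filamentous isolates tested by microdilution per NCCLS M27-A in RPMI 1640 plus L-glutamine, buffered with 0.165 M MOPS to pH 7.0. Final inoculum 5 × 10^3 cfu/mL. Compounds in DMSO (final ≤2%), 2-fold series over 1000–0.24 µmol/L. Plates held at 35 °C and read visually after 24 and 48 h. MIC taken as 80% inhibition of control growth; determined twice in duplicate.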

Candida albicans [3] = test: Inhibition of Candida albicans ATCC 90028 for 24 hours in vitro.; format: functional; outline: as §1
Clavispora lusitaniae [4] = test: Inhibition of Candida lusitaniae 2446/I growth for 48 hours in vitro.; format: functional; outline: as §1
Candida albicans [5] = test: Inhibition of Candida albicans ATCC 44859 growth for 24 hours in vitro.; format: functional; outline: as §1
Nakaseomyces glabratus [6] = test: Inhibition of Candida glabrata 20/I growth for 48 hours in vitro.; format: functional; outline: as §1
Clavispora lusitaniae [7] = test: Inhibition of Candida lusitaniae 2446/I growth for 24 hours in vitro.; format: functional; outline: as §1
Candida parapsilosis [8] = test: Inhibition of Candida parapsilosis ATCC 22019 growth for 24 hours in vitro.; format: functional; outline: as §1
Pichia kudriavzevii [9] = test: Inhibition of Candida krusei ATCC 6258 growth for 24 hours in vitro.; format: functional; outline: as §1
Pichia kudriavzevii [10] = test: Inhibition of Candida krusei E28 growth for 48 hours in vitro.; format: functional; outline: as §1
Candida tropicalis [11] = test: Inhibition of Candida tropicalis 156 growth for 24 hours in vitro.; format: functional; outline: as §1
[12] = Inhibition of Trichophyton mentagrophytes 445 growth for 72 hours in vitro.; format: functional, Arthroderma benhamiae
Outline: (§3)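 Dermatophyte grown in MOPS-buffered (0.165 M, pH 7.0) RPMI 1640 containing L-glutamine, in an M27-A microdilution format. Inoculum 5 × 10^3 cfu/mL final. Compounds from DMSO stocks (≤2% final), 2-fold dilutions 1000–0.24 µmol/L. Incubated at 35 °C, growth judged visually at 72 and 120 h. MIC endpoint is 80% inhibition relative to control; measured twice in duplicate.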

Nakaseomyces glabratus [13] = test: Inhibition of Candida glabrata 20/I growth for 24 hours in vitro.; format: functional; outline: as §1
Aspergillus fumigatus [14] = test: Inhibition of Aspergillus fumigatus 231 growth for 48 hours in vitro.; format: functional; outline: as §2
Pichia kudriavzevii [15] = test: Inhibition of Candida krusei ATCC 6258 growth for 48 hours in vitro.; format: functional; conditions: Pichia kudriavzevii, ATCC 6258, 48 h; read-out: MIC; outline: as §1
Lichtheimia corymbifera [16] = test: In vitro inhibition of Absidia corymbifera 272 growth for 48 hours.; format: functional; outline: as §2
Candida parapsilosis [17] = test: Inhibition of Candida parapsilosis ATCC 22019 growth for 48 hours in vitro.; format: functional; outline: as §1
[18] = Inhibition of Trichophyton mentagrophytes 445 growth for 120 hours in vitro.; format: functional, Arthroderma benhamiae; outline: as §3
Candida albicans [19] = test: Inhibition of Candida albicans ATCC 90028 for 48 hours in vitro.; format: functional; outline: as §1
Pichia kudriavzevii [20] = test: Inhibition of Candida krusei E28 growth for 24 hours in vitro.; format: functional; outline: as §1
Aspergillus fumigatus [21] = test: Inhibition of Aspergillus fumigatus 231 growth for 24 hours in vitro.; format: functional; outline: as §2
Trichosporon beigelii [22] = test: Inhibition of Trichosporon beigelli 1188 for 24 hours in vitro.; format: functional
Outline: (§4)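 Microdilution following NCCLS M27-A. Medium: RPMI 1640 with L-glutamine, 0.165 M MOPS, pH 7.0. Final inoculum 5 × 10^3 cfu/mL. Compounds dissolved in DMSO, final ≤2%, serially halved from 1000 to 0.24 µmol/L. Incubated at 35 °C and read at 24 and 48 h. MIC defined as 80% inhibition of control growth; run twice in duplicate.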

Candida albicans [23] = test: Inhibition of Candida albicans ATCC 44859 growth for 48 hours in vitro.; format: functional; outline: as §1
Trichosporon beigelii [24] = test: Inhibition of Trichosporon beigelli 1188 for 48 hours in vitro.; format: functional; outline: as §4
[25] = Candida tropicalis, 48 h, read-out: MIC
[26] = Lichtheimia corymbifera, 24 h, read-out: MIC
[27] = Candida albicans, ATCC 90028, 24 h, read-out: MIC
[28] = Clavispora lusitaniae, 48 h, read-out: MIC
[29] = Candida albicans, ATCC 44859, 24 h, read-out: MIC
[30] = Nakaseomyces glabratus, 48 h, read-out: MIC
[31] = Clavispora lusitaniae, 24 h, read-out: MIC
[32] = Lodderomyces parapsilosis, ATCC 22019, 24 h, read-out: MIC
[33] = Pichia kudriavzevii, ATCC 6258, 24 h, read-out: MIC
[34] = Pichia kudriavzevii, 48 h, read-out: MIC
[35] = Candida tropicalis, 24 h, read-out: MIC
[36] = Trichophyton benhamiae, 72 h, read-out: MIC
[37] = Nakaseomyces glabratus, 24 h, read-out: MIC
[38] = Aspergillus fumigatus, 48 h, read-out: MIC
[39] = Lichtheimia corymbifera, 48 h, read-out: MIC
[40] = Lodderomyces parapsilosis, ATCC 22019, 48 h, read-out: MIC
[41] = Trichophyton benhamiae, 120 h, read-out: MIC
[42] = Candida albicans, ATCC 90028, 48 h, read-out: MIC
[43] = Pichia kudriavzevii, 24 h, read-out: MIC
[44] = Aspergillus fumigatus, 24 h, read-out: MIC
[45] = Trichosporon beigelii, 24 h, read-out: MIC
[46] = Candida albicans, ATCC 44859, 48 h, read-out: MIC
[47] = Trichosporon beigelii, 48 h, read-out: MIC

MIC (Candida tropicalis [1]; [25]): 500 µM (≈ 135 µg/mL)
MIC (Lichtheimia corymbifera [2]; [26]): 250 µM (≈ 67.3 µg/mL)
MIC (Candida albicans [3]; [27]): 250 µM (≈ 67.3 µg/mL)
MIC (Clavispora lusitaniae [4]; [28]): 250 µM (≈ 67.3 µg/mL)
MIC (Candida albicans [5]; [29]): 31.2 µM (≈ 8.41 µg/mL)
MIC (Nakaseomyces glabratus [6]; [30]): 125 µM (≈ 33.6 µg/mL)
MIC (Clavispora lusitaniae [7]; [31]): 250 µM (≈ 67.3 µg/mL)
MIC (Candida parapsilosis [8]; [32]): 250 µM (≈ 67.3 µg/mL)
MIC (Pichia kudriavzevii [9]; [33]): 500 µM (≈ 135 µg/mL)
MIC (Pichia kudriavzevii [10]; [34]): 500 µM (≈ 135 µg/mL)
MIC (Candida tropicalis [11]; [35]): 250 µM (≈ 67.3 µg/mL)
MIC [12, 36]: 15.6 µM (≈ 4.21 µg/mL)
MIC (Nakaseomyces glabratus [13]; [37]): 125 µM (≈ 33.6 µg/mL)
MIC (Aspergillus fumigatus [14]; [38]): 125 µM (≈ 33.6 µg/mL)
MIC (Pichia kudriavzevii [15]): 1000 µM (≈ 269 µg/mL)
MIC (Lichtheimia corymbifera [16]; [39]): 250 µM (≈ 67.3 µg/mL)
MIC (Candida parapsilosis [17]; [40]): 500 µM (≈ 135 µg/mL)
MIC [18, 41]: 15.6 µM (≈ 4.21 µg/mL)
MIC (Candida albicans [19]; [42]): 250 µM (≈ 67.3 µg/mL)
MIC (Pichia kudriavzevii [20]; [43]): 500 µM (≈ 135 µg/mL)
MIC (Aspergillus fumigatus [21]; [44]): 62.5 µM (≈ 16.8 µg/mL)
MIC (Trichosporon beigelii [22]; [45]): 125 µM (≈ 33.6 µg/mL)
MIC (Candida albicans [23]; [46]): 62.5 µM (≈ 16.8 µg/mL)
MIC (Trichosporon beigelii [24]; [47]): 500 µM (≈ 135 µg/mL)
Structure (SMILES): O=C1OC(CO)C=C1c1ccc(Br)cc1 (stereo unspecified)

MIC (Candida tropicalis [1]; [25]): 31.2 µM (≈ 11.3 µg/mL)
MIC (Lichtheimia corymbifera [2]; [26]): 3.91 µM (≈ 1.42 µg/mL)
MIC (Candida albicans [3]; [27]): 7.81 µM (≈ 2.84 µg/mL)
MIC (Clavispora lusitaniae [4]; [28]): 15.6 µM (≈ 5.68 µg/mL)
MIC (Candida albicans [5]; [29]): 1.95 µM (≈ 0.708 µg/mL)
MIC (Nakaseomyces glabratus [6]; [30]): 1.95 µM (≈ 0.708 µg/mL)
MIC (Clavispora lusitaniae [7]; [31]): 7.81 µM (≈ 2.84 µg/mL)
MIC (Candida parapsilosis [8]; [32]): 7.81 µM (≈ 2.84 µg/mL)
MIC (Pichia kudriavzevii [9]; [33]): 7.81 µM (≈ 2.84 µg/mL)
MIC (Pichia kudriavzevii [10]; [34]): 15.6 µM (≈ 5.68 µg/mL)
MIC (Candida tropicalis [11]; [35]): 15.6 µM (≈ 5.68 µg/mL)
MIC [12, 36]: 1.95 µM (≈ 0.708 µg/mL)
MIC (Nakaseomyces glabratus [13]; [37]): 1.95 µM (≈ 0.708 µg/mL)
MIC (Aspergillus fumigatus [14]; [38]): 3.91 µM (≈ 1.42 µg/mL)
MIC (Pichia kudriavzevii [15]): 15.6 µM (≈ 5.68 µg/mL)
MIC (Lichtheimia corymbifera [16]; [39]): 15.6 µM (≈ 5.68 µg/mL)
MIC (Candida parapsilosis [17]; [40]): 31.2 µM (≈ 11.3 µg/mL)
MIC [18, 41]: 3.91 µM (≈ 1.42 µg/mL)
MIC (Candida albicans [19]; [42]): 7.81 µM (≈ 2.84 µg/mL)
MIC (Pichia kudriavzevii [20]; [43]): 15.6 µM (≈ 5.68 µg/mL)
MIC (Aspergillus fumigatus [21]; [44]): 1.95 µM (≈ 0.708 µg/mL)
MIC (Trichosporon beigelii [22]; [45]): 7.81 µM (≈ 2.84 µg/mL)
MIC (Candida albicans [23]; [46]): 3.91 µM (≈ 1.42 µg/mL)
MIC (Trichosporon beigelii [24]; [47]): 15.6 µM (≈ 5.68 µg/mL)
Structure (SMILES): O=C1OC(COC(=O)c2ccc(Cl)cc2)C=C1c1cccc(Cl)c1 (stereo unspecified)

MIC (Candida tropicalis [1]): 10.73 uM l-1
MIC (Lichtheimia corymbifera [2]): 10.73 uM l-1
MIC (Candida albicans [3]): 1.34 uM l-1
MIC (Clavispora lusitaniae [4]): 2.68 uM l-1
MIC (Candida albicans [5]): 0.67 µM (≈ 0.23 µg/mL)
MIC (Nakaseomyces glabratus [6]): 1.34 uM l-1
MIC (Clavispora lusitaniae [7]): 1.34 uM l-1
MIC (Candida parapsilosis [8]): 2.68 uM l-1
MIC (Pichia kudriavzevii [9]): 5.36 uM l-1
MIC (Pichia kudriavzevii [10]): 10.73 uM l-1
MIC (Candida tropicalis [11]): 5.36 uM l-1
MIC [12]: 0.34 µM (≈ 0.117 µg/mL)
MIC (Nakaseomyces glabratus [13]): 0.67 µM (≈ 0.23 µg/mL)
MIC (Aspergillus fumigatus [14]): 2.68 uM l-1
MIC (Lichtheimia corymbifera [16]): 10.73 uM l-1
MIC (Candida parapsilosis [17]): 5.36 uM l-1
MIC [18]: 0.67 uM l-1
MIC (Candida albicans [19]): 2.68 µM (≈ 0.92 µg/mL)
MIC (Pichia kudriavzevii [20]): 5.36 uM l-1
MIC (Aspergillus fumigatus [21]): 1.34 uM l-1
MIC (Trichosporon beigelii [22]): 2.68 uM l-1
MIC (Candida albicans [23]): 1.34 uM l-1
MIC (Trichosporon beigelii [24]): 5.36 uM l-1
Structure (SMILES): CC(C)(C)C(=O)OCC1C=C(c2ccc(Cl)c(Cl)c2)C(=O)O1 (single isomer, unassigned; (+))
